Results from ChEMBL document CHEMBL6114938, “Design, synthesis, and biological evaluation of pyrazole-ciprofloxacin hybrids as antibacterial and antibiofilm agents against Staphylococcus aureus” (RSC Med Chem, 2025).
In brackets after ≈: the same amount, converted by molar mass. Activity calls are given as the source filed them. No cut-off for these calls is given here.

What was measured:
Staphylococcus aureus [1] = assay: Antibacterial activity against Staphylococcus aureus ATCC 29213 assessed as inhibition of bacterial growth incubated for 18 to 24 hrs by two-fold serial dilution method; format: functional; conditions: time 18-24 hrs
Procedure, shortened: (§1)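 Broth microdilution in cation-adjusted Mueller Hinton broth with two-fold serial dilutions. Inoculum came from overnight cultures on Mueller Hinton agar, set to OD600 0.08-0.1 and diluted 100-fold, then added 1:1 to the compound wells. Plates were incubated at 37 °C for 18-24 h and read visually. MIC is the lowest concentration with no turbidity.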

Pseudomonas aeruginosa = assay: Antibacterial activity against Pseudomonas aeruginosa PAO1 ATCC 15692 assessed as inhibition of bacterial growth incubated for 18 to 24 hrs by two-fold serial dilution method; format: functional; conditions: time 18-24 hrs; procedure, shortened: as §1
[2] = test system: Mycobacterium tuberculosis; assay: Antimycobacterial activity against Mycobacterium tuberculosis H37Ra ATCC 25177 assessed as inhibition of bacterial growth incubated for 10 days by liquid broth microdilution method; format: functional; conditions: H37Ra ATCC 25177, 240 h, time 10 day
Procedure, shortened: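 Log-phase H37Ra (OD₆₀₀ 0.4–0.6) was grown in 7H9 with D-pantothenic acid, amino acids, 0.2% glycerol, 0.05% Tween 80 and 10% ADS, then diluted to OD₆₀₀ 0.005 (1.0×10⁶ CFU/ml). Compounds were two-fold serially diluted in 7H9, and plates were incubated for 10 days at 37 °C in 5% CO₂. MIC was the lowest concentration without visible turbidity.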

Staphylococcus aureus [3] = assay: Antibacterial activity against one-step ciprofloxacin resistant mutant of Staphylococcus aureus ATCC 29213 assessed as inhibition of bacterial growth by liquid broth microdilution assay; format: functional
Procedure, shortened: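 One-step ciprofloxacin-resistant mutants were raised by plating log-phase cells adjusted to 10¹⁰ CFU/ml on ciprofloxacin-containing Mueller-Hinton agar for 48 h at 37 °C, then passaging picked colonies on ciprofloxacin plates. Mutants with a more than eightfold rise in ciprofloxacin MIC were kept. MIC was read by broth microdilution: two-fold dilutions in cation-adjusted MHB, and inoculum of OD₆₀₀ 0.08–0.1 diluted hundredfold. Plates ran 18–24 h at 37 °C, and MIC was the lowest concentration with no visible turbidity.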

Staphylococcus aureus [4] = assay: Antibiofilm activity against Staphylococcus aureus ATCC 29213 assessed as inhibition of biofilm formation incubated for 24 hrs by crystal violet staining based analysis; format: functional
Procedure, shortened: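 Biofilm formation assay with inoculum at OD600 0.015 from overnight culture. Twelve two-fold dilutions (128 to 0.06 µg/ml) were made in MHB with 2% sucrose in flat-bottom polystyrene wells and incubated at 37 °C for 24 h. Wells were washed with PBS pH 7.4, fixed with methanol, stained with 0.1% crystal violet, eluted with 95% ethanol and read at A595. MBIC50 is the lowest concentration giving ≥50% inhibition versus untreated culture.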

[5] = Cytotoxicity against human HepG2 cells assessed as reduction in cell viability incubated for 48 hrs by MTT assay; format: toxicity, cell-based
Procedure, shortened: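 MTT viability assay in HepG2 cells seeded at 1000-4000 per well and allowed to adhere overnight. Compounds were tested at 1000-0.78 µg/mL for 48 h in fresh medium. MTT 0.5 mg/mL was added for 4 h at 37 °C, formazan was dissolved in DMSO, and absorbance was read at 570 nm.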

Staphylococcus aureus [6] = assay: Antibacterial activity against methicillin-resistant Staphylococcus aureus assessed as inhibition of bacterial growth; format: functional
[7] = test system: Mycobacterium tuberculosis; assay: Antimycobacterial activity against Mycobacterium tuberculosis H37Rv ATCC 27294 assessed as inhibition of bacterial growth incubated for 7 days by broth microdilution assay; format: functional; conditions: H37Rv ATCC 27294, 168 h, time 7 day
Staphylococcus aureus [8] = assay: Potency index, ratio of ciprofloxacin MIC to test compound MIC for antibacterial activity against Staphylococcus aureus ATCC 29213; format: functional
Staphylococcus aureus [9] = assay: Ratio of MIC for antibacterial activity against Staphylococcus aureus ATCC 29213 to MBIC50 for antibiofilm activity against Staphylococcus aureus ATCC 29213; format: functional
Staphylococcus aureus [10] = assay: Bactericidal activity against Staphylococcus aureus ATCC 29213 assessed as log reduction in bacterial load at 1XMIC measured within 9 hrs by time-kill kinetics analysis; format: functional
Procedure, shortened: (§2)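 Time-kill: log-phase cultures at OD600 0.005 were exposed to 1×, 4× and 8× MIC at 37 °C. Viable counts (CFU/ml) were taken by plating 10-fold serial dilutions at 2, 4, 6, 8, 10 and 24 h. Curves plot log10 CFU/ml against time over 24 h.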

Staphylococcus aureus [11] = assay: Bactericidal activity against Staphylococcus aureus ATCC 29213 assessed as log reduction in bacterial load at 4X to 8XMIC measured within 3 hrs by time-kill kinetics analysis; format: functional; procedure, shortened: as §2
[12] = target: DNA gyrase (Escherichia coli) (UniProt P0AES6+P0AES4); assay: Inhibition of Escherichia coli DNA gyrase assessed as reduction in supercoiled state of plasmid using pUC19 plasmid DNA as substrate at 8XMIC incubated for 90 mins by gel electrophoresis analysis; format: protein-complex assay
Staphylococcus aureus [13] = assay: Potency index, ratio of ciprofloxacin MBIC50 to test compound MBIC50 for antibiofilm activity against Staphylococcus aureus ATCC 29213; format: functional

## Cc1cc(-c2ccn(-c3ccc(NC(=O)CN4CCN(c5cc6c(cc5F)c(=O)c(C(=O)O)cn6C5CC5)CC4)cc3)n2)ccc1F
Staphylococcus aureus [1]
  MIC: 16 µg/mL (≈ 25.1 µM)
Pseudomonas aeruginosa
  MIC: 128 µg/mL (≈ 200 µM)
[2]
  MIC: 4 µg/mL (≈ 6.26 µM)

## O=C(CN1CCN(c2cc3c(cc2F)c(=O)c(C(=O)O)cn3C2CC2)CC1)Nc1ccc(-n2ccc(-c3ccc4c(c3)OCO4)n2)cc1
Staphylococcus aureus [1]
  MIC: 0.5 µg/mL (≈ 0.768 µM)
Pseudomonas aeruginosa
  MIC: 64 µg/mL (≈ 98.4 µM)
[2]
  MIC: 32 µg/mL (≈ 49.2 µM)
Staphylococcus aureus [3]
  MIC: 32 µg/mL (≈ 49.2 µM)
Staphylococcus aureus [4]
  MBIC50: 1.84 µg/mL
[5]
  CC50 at 48 h: > 1000 µg/mL

## CC/C(=C(\c1ccccc1)c1ccc(OCCN(C)C)cc1)c1ccccc1 [TAMOXIFEN]
[5]
  CC50 at 48 h: 3.7 µg/mL (≈ 9.95 µM)

## O=C(O)c1ccc(-c2nn(-c3ccc(C(F)(F)F)cc3)cc2CNc2ccc(Br)c(C(F)(F)F)c2)cc1
Staphylococcus aureus [6]
  MIC: < 1 µg/mL

## O=C(CN1CCN(c2cc3c(cc2F)c(=O)c(C(=O)O)cn3C2CC2)CC1)Nc1ccc(-n2ccc(-c3ccc(Br)cc3)n2)cc1
Staphylococcus aureus [1]
  MIC: 32 µg/mL (≈ 46.7 µM)
Pseudomonas aeruginosa
  MIC: 128 µg/mL (≈ 187 µM)
[2]
  MIC: 16 µg/mL (≈ 23.3 µM)

## O=C(Nc1ccc(-n2ccc(-c3cc4ccccc4o3)n2)cc1)c1cc([N+](=O)[O-])cc([N+](=O)[O-])c1
[7]
  MIC: 0.03 µg/mL (≈ 0.0639 µM)

## COc1ccc(-c2ccn(-c3ccc(NC(=O)CN4CCN(c5cc6c(cc5F)c(=O)c(C(=O)O)cn6C5CC5)CC4)cc3)n2)cc1
Staphylococcus aureus [1]
  MIC: 4 µg/mL (≈ 6.28 µM)
Pseudomonas aeruginosa
  MIC: 32 µg/mL (≈ 50.3 µM)
[2]
  MIC: 8 µg/mL (≈ 12.6 µM)

## O=C(CN1CCN(c2cc3c(cc2F)c(=O)c(C(=O)O)cn3C2CC2)CC1)Nc1ccc(-n2ccc(-c3ccc(Cl)cc3Cl)n2)cc1
Staphylococcus aureus [1]
  MIC: 16 µg/mL (≈ 23.7 µM)
Pseudomonas aeruginosa
  MIC: > 128 µg/mL
[2]
  MIC: 64 µg/mL (≈ 94.7 µM)

## COc1ccccc1-c1ccn(-c2ccc(NC(=O)CN3CCN(c4cc5c(cc4F)c(=O)c(C(=O)O)cn5C4CC4)CC3)cc2)n1
Staphylococcus aureus [1]
  MIC: 0.125 µg/mL (≈ 0.196 µM)
Pseudomonas aeruginosa
  MIC: 64 µg/mL (≈ 101 µM)
[2]
  MIC: 4 µg/mL (≈ 6.28 µM)
Staphylococcus aureus [8]
  Ratio: 2
Staphylococcus aureus [3]
  MIC: 0.125 µg/mL (≈ 0.196 µM)
Staphylococcus aureus [4]
  MBIC50: 0.02 µg/mL
Staphylococcus aureus [9]
  Ratio: 6
Staphylococcus aureus [10]
  Activity: >=3 log10CFU/ml
Staphylococcus aureus [11]
  Activity: >=3 log10CFU/ml
[5]
  CC50 at 48 h: > 1000 µg/mL
[12]
  inhibition: Active
Staphylococcus aureus [13]
  Ratio: 50

## O=C(CN1CCN(c2cc3c(cc2F)c(=O)c(C(=O)O)cn3C2CC2)CC1)Nc1ccc(-n2ccc(-c3ccc4ccccc4c3)n2)cc1
Staphylococcus aureus [1]
  MIC: 1 µg/mL (≈ 1.52 µM)
Pseudomonas aeruginosa
  MIC: 2 µg/mL (≈ 3.05 µM)
[2]
  MIC: 1 µg/mL (≈ 1.52 µM)

## O=C(CN1CCN(c2cc3c(cc2F)c(=O)c(C(=O)O)cn3C2CC2)CC1)Nc1ccc(-n2ccc(-c3ccc(Cl)cc3)n2)cc1
Staphylococcus aureus [1]
  MIC: 1 µg/mL (≈ 1.56 µM)
Pseudomonas aeruginosa
  MIC: 128 µg/mL (≈ 200 µM)
[2]
  MIC: 64 µg/mL (≈ 99.8 µM)

## NNC(=O)c1ccncc1 [ISONIAZID]
[2]
  MIC: 0.034 µg/mL (≈ 0.248 µM)
